Experiments:
[1] = Octanol/water partition coefficient, logD of compound at 74 kBq incubated for 2 mins by gamma counter method; type: physicochemical
In short: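 Octanol and PBS phases were mixed and vortexed for 2 min, then centrifuged at 3,000 rpm for 10 min. Aliquots of 0.5 mL from each phase were γ-counted and corrected for mass and density. LogD was taken as log10 of the octanol/PBS radioactivity ratio.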

[2] = Stability in PBS assessed as compound remaining at 185 kBq measured upto 60 mins by radio-HPLC analysis; type: physicochemical; details: read-out: Stability
In short: (§1)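 Radiotracer was incubated at 37 °C for up to 60 min in PBS (0.01 M, pH 7.4) or in mouse plasma. Samples were deproteinized with an equal volume of cold ACN and centrifuged. The supernatant was analyzed by radio-HPLC with 30 s fractions γ-counted to give the intact fraction. Triplicates.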

[3] = Stability in CD1 mouse plasma assessed as compound remaining at 185 kBq measured upto 60 mins by radio-HPLC analysis; type: ADME, cell-free; details: read-out: Stability; in short: as §1
[4] = Stability in PBS assessed as drug degradation at 185 kBq measured upto 60 mins by radio-HPLC analysis; type: physicochemical; details: buffer, 1 h; in short: as §1
[5] = Stability in CD1 mouse plasma assessed as drug degradation at 185 kBq measured upto 60 mins by radio-HPLC analysis; type: ADME, cell-free; details: 1 h; in short: as §1
[6] = Stability in female nude mouse harboring null mutation of CD1 antigen complex assessed as drug degradation at 5.1 to 7.4 MBq, iv measured at 60 mins by radio-HPLC analysis; type: ADME, organism-based; details: 1 h, dose 5.1-7.4 MBq
In short: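 Female CD1 nude mice received 5.1–7.4 MBq i.v. EDTA blood collected at 15, 30 and 60 min p.i. (n=3 per time point) was centrifuged to plasma, deproteinized with cold ACN and centrifuged. The supernatant was analyzed by radio-HPLC with 30 s fractions γ-counted to give the percent intact tracer.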

[7] = Drug uptake in liver of female nude mouse harboring null mutation of CD1 antigen complex at 5.1 to 7.4 MBq, iv measured after 15 to 60 mins by gamma counter analysis; type: ADME, organism-based; details: in vivo, dose lower 5.1 MBq, time lower 15 min, dose upper 7.4 MBq, time upper 60 min
In short: (§2)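 Female CD1 nude mice, 6–8 weeks old (20–25 g), received the radiotracer through the lateral tail vein. At 15, 30 and 60 min p.i. (n = 3 per time point) blood was drawn by cardiac puncture and the animals were euthanized. Organs were excised, weighed and γ-counted. Uptake is expressed as %ID/g.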

[8] = Drug uptake in intestine of female nude mouse harboring null mutation of CD1 antigen complex at 5.1 to 7.4 MBq, iv measured after 15 to 60 mins by gamma counter analysis; type: ADME, organism-based; details: in vivo, dose lower 5.1 MBq, time lower 15 min, dose upper 7.4 MBq, time upper 60 min; in short: as §2
[9] = Drug uptake in kidney of female nude mouse harboring null mutation of CD1 antigen complex assessed as increase in renal excretion at 5.1 to 7.4 MBq, iv measured after 15 to 60 mins by gamma counter analysis; type: ADME, organism-based; details: in vivo, dose lower 5.1 MBq, time lower 15 min, dose upper 7.4 MBq, time upper 60 min; in short: as §2
[10] = Drug uptake in urinary bladder of female nude mouse harboring null mutation of CD1 antigen complex assessed as increase in renal excretion at 5.1 to 7.4 MBq, iv measured after 15 to 60 mins by gamma counter analysis; type: ADME, organism-based; details: in vivo, dose lower 5.1 MBq, time lower 15 min, dose upper 7.4 MBq, time upper 60 min; in short: as §2
[11] = Drug uptake in tumor of female nude mouse harboring null mutation of CD1 antigen complex xenografted with human U-87 MG cells at 5 to 7.4 MBq, iv measured at 60 mins by PET/CT analysis; type: ADME, organism-based, Neoplasm; details: in vivo, 1 h, dose 5-7.4 MBq
In short: (§3)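 U-87MG xenografts (5×10^6 cells, subcutaneous flank) were grown in female CD1 nude mice to about 200 mm3. Dynamic whole-body PET over 60 min p.i. was followed by CT. Images were reconstructed with OSEM 3D and expressed as %ID/mL to give time-activity curves. For blocking, the FAP inhibitor (5 mg/kg) was given via the tail vein 30 min before the tracer; n=4.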

[12] = Drug uptake in tumor of female nude mouse harboring null mutation of CD1 antigen complex xenografted with human U-87 MG cells at 5 to 7.4 MBq, iv pretreated with (S)-N-(2-(2-cyano-4,4-difluoropyrrolidin-1-yl)-2-oxoethyl)quinoline-4-carboxamide for 30 mins followed by radioligand addition and measured measured after 60 mins by PET/CT analysis; type: ADME, organism-based, Neoplasm; details: in vivo, 1 h, dose 5-7.4 MBq; in short: as §3
[13] = Drug uptake in skull of female nude mouse harboring null mutation of CD1 antigen complex xenografted with human U-87 MG cells at 5 to 7.4 MBq, iv measured after 60 mins by gamma counter analysis; type: ADME, organism-based; details: in vivo, 1 h, dose 5-7.4 MBq
[14] = Ratio of drug level in tumor to muscle of female nude mouse harboring null mutation of CD1 antigen complex xenografted with human U-87 MG cells at 5 to 7.4 MBq, iv measured at 60 mins postinjection by gamma counter analysis; type: ADME, organism-based; details: in vivo, 1 h, dose 5-7.4 MBq
In short: (§4)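 Subcutaneous U-87MG xenografts (5×10^6 cells in DPBS, hind flank) were grown in female CD1 nude mice to about 200 mm3. After tail-vein radiotracer injection and a 60 min dynamic PET scan, tissues were harvested at 60 min p.i. and γ-counted (%ID/g). Tumor-to-tissue ratios are means ± SD of individual ratios, n=4 per tracer.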

[15] = Ratio of drug level in tumor to blood of female nude mouse harboring null mutation of CD1 antigen complex xenografted with human U-87 MG cells at 5 to 7.4 MBq, iv measured at 60 mins postinjection by gamma counter analysis; type: ADME, organism-based; details: tumour, 1 h, dose 5-7.4 MBq; in short: as §4
[16] = Ratio of drug level in tumor to small intestine of female nude mouse harboring null mutation of CD1 antigen complex xenografted with human U-87 MG cells at 5 to 7.4 MBq, iv measured at 60 mins postinjection by gamma counter analysis; type: ADME, organism-based; details: in vivo, 1 h, dose 5-7.4 MBq; in short: as §4
[17] = Ratio of drug level in tumor to liver of female nude mouse harboring null mutation of CD1 antigen complex xenografted with human U-87 MG cells at 5 to 7.4 MBq, iv measured at 60 mins postinjection by gamma counter analysis; type: ADME, organism-based; details: in vivo, 1 h, dose 5-7.4 MBq; in short: as §4
[18] = Drug uptake in tumor of female nude mouse harboring null mutation of CD1 antigen complex xenografted with human U-87 MG cells with increased FAP positive tumor area at 5 to 7.4 MBq, iv measured after 60 mins by immunohistochemistry analysis; type: ADME, organism-based, Neoplasm; details: in vivo, 1 h, dose 5-7.4 MBq
[19] = Drug uptake in tumor of female nude mouse harboring null mutation of CD1 antigen complex xenografted with human HT-29 cells with decreased FAP positive tumor area at 5 to 7.4 MBq, iv measured after 60 mins by immunohistochemistry analysis; type: ADME, organism-based, Neoplasm; details: in vivo, 1 h, dose 5-7.4 MBq
[20] = Drug uptake in bone structures of female nude mouse harboring null mutation of CD1 antigen complex xenografted with human U-87 MG cells at 5 to 7.4 MBq, iv measured after 60 mins by gamma counter analysis; type: ADME, organism-based, Bone element; details: in vivo, 1 h, dose 5-7.4 MBq
Prolyl endopeptidase FAP = biological target: T1, Prolyl endopeptidase FAP (Homo sapiens, UniProt Q12884); assay: Inhibition of FAP (unknown origin) using Z-Gly-Pro-7-amino-4-methylcoumarine as fluorogenic substrate preincubated for 15 mins followed by substrate addition and measured after 15 mins
T1 sequence (Q12884 whole entry): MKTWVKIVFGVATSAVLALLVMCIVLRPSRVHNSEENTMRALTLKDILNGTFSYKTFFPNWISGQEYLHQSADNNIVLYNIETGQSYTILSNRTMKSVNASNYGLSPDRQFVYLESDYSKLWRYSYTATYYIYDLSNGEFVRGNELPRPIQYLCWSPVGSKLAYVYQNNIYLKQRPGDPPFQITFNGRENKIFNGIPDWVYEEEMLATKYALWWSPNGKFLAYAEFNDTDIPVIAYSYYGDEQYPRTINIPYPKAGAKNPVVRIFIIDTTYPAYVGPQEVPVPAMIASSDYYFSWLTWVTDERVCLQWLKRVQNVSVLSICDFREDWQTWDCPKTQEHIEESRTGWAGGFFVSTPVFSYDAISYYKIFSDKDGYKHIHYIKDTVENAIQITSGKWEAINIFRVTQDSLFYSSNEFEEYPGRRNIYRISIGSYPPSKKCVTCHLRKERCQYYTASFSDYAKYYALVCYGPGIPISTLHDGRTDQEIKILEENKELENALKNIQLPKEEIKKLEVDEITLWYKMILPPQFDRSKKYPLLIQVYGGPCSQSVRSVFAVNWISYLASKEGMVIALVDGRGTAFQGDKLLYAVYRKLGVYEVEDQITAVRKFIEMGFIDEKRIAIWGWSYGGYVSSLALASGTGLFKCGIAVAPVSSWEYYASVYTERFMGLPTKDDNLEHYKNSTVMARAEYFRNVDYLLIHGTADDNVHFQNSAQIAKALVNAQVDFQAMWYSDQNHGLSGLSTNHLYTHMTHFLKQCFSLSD

Dipeptidyl peptidase 4 = Dipeptidyl peptidase 4 (Homo sapiens, UniProt P27487); assay: Inhibition of DPP4 (unknown origin) using Ala-Pro-paranitroanilide as chromogenic substrate preincubated for 15 mins followed by substrate addition and measured after 15 mins
Dipeptidyl peptidase 8 = Dipeptidyl peptidase 8 (Homo sapiens, UniProt Q6V1X1); assay: Inhibition of DPP8 (unknown origin) using Ala-Pro-paranitroanilide as chromogenic substrate preincubated for 15 mins followed by substrate addition and measured after 15 mins
Dipeptidyl peptidase 9 = Dipeptidyl peptidase 9 (Homo sapiens, UniProt Q86TI2); assay: Inhibition of DPP9 (unknown origin) using Ala-Pro-paranitroanilide as chromogenic substrate preincubated for 15 mins followed by substrate addition and measured after 15 mins
Dipeptidyl peptidase 2 = Dipeptidyl peptidase 2 (Homo sapiens, UniProt Q9UHL4); assay: Inhibition of DPP2 (unknown origin) using Lys-Ala-pNA as substrate preincubated for 15 mins followed by substrate addition and measured after 15 mins
Prolyl endopeptidase = biological target: T2, Prolyl endopeptidase (Homo sapiens, UniProt P48147); assay: Inhibition of PREP (unknown origin) using N-succinyl-Gly-Pro-AMC as substrate preincubated for 15 mins followed by substrate addition and measured after 15 mins
T2 sequence (P48147 whole entry): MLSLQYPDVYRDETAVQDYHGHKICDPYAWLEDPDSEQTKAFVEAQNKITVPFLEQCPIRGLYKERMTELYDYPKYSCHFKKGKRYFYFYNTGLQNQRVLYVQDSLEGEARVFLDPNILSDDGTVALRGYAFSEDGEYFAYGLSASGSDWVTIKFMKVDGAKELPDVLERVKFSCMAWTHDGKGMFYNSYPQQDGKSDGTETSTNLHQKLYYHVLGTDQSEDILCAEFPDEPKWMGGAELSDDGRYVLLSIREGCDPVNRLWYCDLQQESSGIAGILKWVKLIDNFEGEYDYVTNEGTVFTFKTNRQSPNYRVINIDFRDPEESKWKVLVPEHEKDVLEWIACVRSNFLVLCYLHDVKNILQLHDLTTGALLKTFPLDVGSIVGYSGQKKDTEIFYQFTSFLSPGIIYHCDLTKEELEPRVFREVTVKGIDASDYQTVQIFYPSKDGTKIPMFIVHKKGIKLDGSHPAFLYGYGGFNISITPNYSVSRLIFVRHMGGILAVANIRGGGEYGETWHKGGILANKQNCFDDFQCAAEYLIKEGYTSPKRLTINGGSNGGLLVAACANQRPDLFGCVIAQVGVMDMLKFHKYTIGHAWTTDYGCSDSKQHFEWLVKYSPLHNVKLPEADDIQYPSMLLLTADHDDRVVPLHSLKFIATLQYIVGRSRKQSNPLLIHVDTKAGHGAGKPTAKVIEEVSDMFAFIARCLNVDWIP

Sequence of Dipeptidyl peptidase 4 (P27487 whole entry): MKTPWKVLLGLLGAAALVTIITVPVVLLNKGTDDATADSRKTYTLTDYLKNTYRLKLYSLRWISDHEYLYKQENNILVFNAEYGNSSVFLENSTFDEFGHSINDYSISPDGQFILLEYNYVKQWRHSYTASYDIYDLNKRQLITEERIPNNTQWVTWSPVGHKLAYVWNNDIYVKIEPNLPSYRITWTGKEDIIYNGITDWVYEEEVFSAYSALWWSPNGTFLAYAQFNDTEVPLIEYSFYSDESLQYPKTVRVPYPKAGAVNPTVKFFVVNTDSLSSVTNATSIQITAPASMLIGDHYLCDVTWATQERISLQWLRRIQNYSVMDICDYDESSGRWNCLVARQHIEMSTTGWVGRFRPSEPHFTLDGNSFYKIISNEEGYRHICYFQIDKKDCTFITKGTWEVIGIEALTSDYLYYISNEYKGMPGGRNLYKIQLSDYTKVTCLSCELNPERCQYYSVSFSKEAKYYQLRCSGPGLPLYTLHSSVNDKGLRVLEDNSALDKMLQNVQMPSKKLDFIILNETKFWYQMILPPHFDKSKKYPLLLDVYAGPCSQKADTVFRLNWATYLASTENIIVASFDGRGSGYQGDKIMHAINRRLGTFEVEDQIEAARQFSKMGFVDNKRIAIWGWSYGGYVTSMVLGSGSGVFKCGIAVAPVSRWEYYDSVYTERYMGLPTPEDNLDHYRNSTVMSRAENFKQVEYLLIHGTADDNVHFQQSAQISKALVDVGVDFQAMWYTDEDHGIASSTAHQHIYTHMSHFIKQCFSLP
Sequence of Dipeptidyl peptidase 9 (Q86TI2 whole entry): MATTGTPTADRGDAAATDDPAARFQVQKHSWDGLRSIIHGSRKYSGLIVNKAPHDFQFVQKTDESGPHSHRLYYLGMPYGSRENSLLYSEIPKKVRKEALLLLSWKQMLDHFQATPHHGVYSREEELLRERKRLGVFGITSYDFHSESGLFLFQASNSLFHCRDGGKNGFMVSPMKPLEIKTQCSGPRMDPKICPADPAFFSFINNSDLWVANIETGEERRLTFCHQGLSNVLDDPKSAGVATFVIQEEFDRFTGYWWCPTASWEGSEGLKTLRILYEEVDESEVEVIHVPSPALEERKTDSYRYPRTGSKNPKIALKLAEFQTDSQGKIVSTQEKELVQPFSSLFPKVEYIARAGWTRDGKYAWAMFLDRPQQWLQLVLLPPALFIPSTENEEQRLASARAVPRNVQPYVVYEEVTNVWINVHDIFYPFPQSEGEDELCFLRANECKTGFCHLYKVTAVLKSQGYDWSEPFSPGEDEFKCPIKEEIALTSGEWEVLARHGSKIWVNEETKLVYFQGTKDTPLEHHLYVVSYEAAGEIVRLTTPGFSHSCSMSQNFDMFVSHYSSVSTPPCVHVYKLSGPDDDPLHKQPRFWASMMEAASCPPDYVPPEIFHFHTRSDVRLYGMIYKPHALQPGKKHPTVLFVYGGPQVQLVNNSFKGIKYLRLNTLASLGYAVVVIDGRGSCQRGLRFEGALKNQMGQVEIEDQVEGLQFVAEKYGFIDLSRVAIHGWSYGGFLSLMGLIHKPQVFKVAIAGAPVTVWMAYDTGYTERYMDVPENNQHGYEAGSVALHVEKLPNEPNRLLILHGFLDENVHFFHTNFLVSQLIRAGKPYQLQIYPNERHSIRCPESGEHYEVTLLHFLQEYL
Sequence of Dipeptidyl peptidase 8 (Q6V1X1 whole entry): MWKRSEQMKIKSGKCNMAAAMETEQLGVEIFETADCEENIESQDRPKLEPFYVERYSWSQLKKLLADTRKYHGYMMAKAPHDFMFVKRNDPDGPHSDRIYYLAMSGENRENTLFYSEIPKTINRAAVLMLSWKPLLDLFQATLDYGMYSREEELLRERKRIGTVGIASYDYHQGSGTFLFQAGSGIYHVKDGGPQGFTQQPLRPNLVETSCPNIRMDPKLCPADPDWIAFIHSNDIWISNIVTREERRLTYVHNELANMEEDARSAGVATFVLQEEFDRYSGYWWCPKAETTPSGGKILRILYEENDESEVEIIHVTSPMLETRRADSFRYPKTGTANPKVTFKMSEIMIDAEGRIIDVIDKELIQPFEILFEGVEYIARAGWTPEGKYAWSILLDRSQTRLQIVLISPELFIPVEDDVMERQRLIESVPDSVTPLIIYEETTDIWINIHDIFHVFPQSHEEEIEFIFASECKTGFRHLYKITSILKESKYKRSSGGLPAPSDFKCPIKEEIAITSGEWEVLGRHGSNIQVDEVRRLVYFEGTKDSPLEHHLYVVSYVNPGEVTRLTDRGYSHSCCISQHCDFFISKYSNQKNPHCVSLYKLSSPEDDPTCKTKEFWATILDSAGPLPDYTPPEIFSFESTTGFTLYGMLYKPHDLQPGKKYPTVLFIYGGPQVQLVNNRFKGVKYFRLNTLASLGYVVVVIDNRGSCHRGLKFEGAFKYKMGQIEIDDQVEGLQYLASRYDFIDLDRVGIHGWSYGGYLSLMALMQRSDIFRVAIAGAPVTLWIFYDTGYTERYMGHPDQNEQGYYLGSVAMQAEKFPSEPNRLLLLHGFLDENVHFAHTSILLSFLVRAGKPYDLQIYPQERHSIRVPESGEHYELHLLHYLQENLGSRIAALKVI

With N#C[C@@H]1CC(F)(F)CN1C(=O)CNC(=O)c1ccnc2ccc(OCC(O)C[18F])cc12 (stereo partly specified) the logD at 2 min [1] was 0.18, the remaining at 1 h, 185 kBq [2] was > 70% and the remaining at 1 h, 185 kBq [3] was > 70%. For the same molecule, the Stability [4] was “Stable”, the Stability [5] was “Stable” and the Stability [6] was “Unstable”. For the same molecule, the Drug uptake [7] was “Active”, the Drug uptake [8] was “Active” and the Drug uptake [9] was “Active”. The Drug uptake [10] was “Active”, the Drug uptake [11] was < 3 %ID/ml and the Drug uptake [12] was “Not Active”. The Drug uptake [13] was “Active”, the Ratio [14] was 3.6 and the Ratio [15] was 6.58. For the same molecule, the Ratio [16] was 0.16, the Ratio [17] was 2.37 and the Drug uptake [18] was “Active”. The Drug uptake [19] was “Not Active” and the Drug uptake [20] was “Active”.
For N#C[C@@H]1CC(F)(F)CN1C(=O)CNC(=O)c1ccnc2ccc(OC[C@H](O)[C@@H](O)CF)cc12, the IC50 (Prolyl endopeptidase FAP) was 0.00177 µM, the IC50 (Dipeptidyl peptidase 4) was > 10 µM and the IC50 (Dipeptidyl peptidase 8) was > 10 µM. For the same molecule, the IC50 (Dipeptidyl peptidase 9) was > 10 µM, the IC50 (Dipeptidyl peptidase 2) was > 10 µM and the IC50 (Prolyl endopeptidase) was > 10 µM.

— ChEMBL document CHEMBL5543163, “Druglike, 18F-labeled PET Tracers Targeting Fibroblast Activation Protein” (J Med Chem, 2024)
